The record followed here is PubChem BioAssay AID2152 (The Scripps Research Institute Molecular Screening Center, 2009).

Out of some 2,300 compounds screened, about 25 (1%) were called active. The sample holds actives, similar compounds and a random draw of the others, so the mix is not that of the screen. A number with no mark means an inactive call.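 The calls were made as follows: active = mean inhibition over three replicate wells above the hit threshold derived in the earlier primary screen (cut at about 45% in these data); inactive = the rest.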

In this assay the test system is Hepatitis C virus core protein (core106 dimerization). Put plainly: inhibitors of HCV core protein dimerization, confirmation, biochemical, TR-FRET, triplicate (AID 2152).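 Also: 0% = DMSO wells and 100% = unlabelled core106 competitor control.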 The following applies: TR-FRET GST-/Flag-core106 dimerization, HTRF; at 5 µM; stronger effect = higher value. An outline of the steps:
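Test system: GST- and Flag-tagged HCV core106 peptides, dimerization via antibody TR-FRET / Amount: 17 nM Flag- plus 13.5 nM GST-core106 / Probe or stimulus: Eu(K)-anti-GST plus XL665-anti-FLAG antibodies / Compound dosing: one 5 µM dose, 0.5% DMSO / Times: 4 h incubation, 22.5 °C / Technique: TR-FRET, 340 nm excitation, 671/617 nm emission / Evaluation: percent inhibition from emission ratio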
(In TR-FRET formats the signal depends on donor and acceptor labels being close together.)
Consider `Cc1ccccc1N1C(=O)/C(=C/c2ccco2)C(=O)NC1=S`, for which the inhibition (in general, the relative decrease from the control value, in per cent) is 66.3% (active).

`Cc1ccc(N2C(=O)/C(=C/c3ccc(CN(CCC#N)S(C)(=O)=O)o3)C(=O)NC2=S)cc1C`: the inhibition is -8.42%.

As for `Cn1cccc1/C=C1/C(=O)NC(=S)N(Cc2ccc(F)cc2)C1=O`, the inhibition was 64.5% (active).

As to `COc1ccccc1C(=O)Nc1ccc2c(c1)CC1(C(=O)N(C)C(=O)N(C)C1=O)C1CCCN21` (stereo not given), the inhibition is 7.78%.

As to `CN1C(=O)/C(=C/c2cccn2-c2ccc3ccccc3c2)C(=O)NC1=S`, the inhibition was 9.68%.

Regarding `Cc1ccccc1-n1c(CNc2ccccc2)nc2ccccc2c1=O`, the inhibition is -1.12%.

In the case of `COC(=O)[C@@H]1[C@@H](C(=O)OC)C2(c3ccccc3-c3ccccc32)N(c2ccc(Cl)cc2)N1C#N`, the inhibition is 8.69%.

For the compound `O=C1NC(=O)N(Cc2ccc(F)cc2)C(=O)/C1=C\c1ccc(N2CCCC2)cc1`, the inhibition is 4.49%.

`CCN1C(=O)/C(=C/c2ccc3c(c2)CCN3CCCCl)C(=O)NC1=S`: the inhibition is 15.4%.

For `CCOc1cccc(N2C(=O)/C(=C/c3ccco3)C(=O)NC2=S)c1`, the inhibition is 10.6%.
